Assay results taken from the array DNA melting data of Ke et al. (doi:10.1101/2024.01.08.574731).

Legend:
[1] = folding enthalpy; higher = less favourable; fluorescence melt of hairpins on a sequencing array, two-state fit; conditions: sodium 0.088 M
Procedure, shortened: (§1)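 Hairpins were imaged by Cy3 fluorescence on a sequenced MiSeq flow cell with annealed Cy3 and quencher oligos, in 50 mM Na-HEPES pH 8.0, 25 mM NaCl, in 2.5 °C steps up to 60 °C. Bootstrapped two-state fits of normalised signals gave melting temperature and folding enthalpy. Four replicates were combined by inverse variance, and fitted temperatures were raised by 9.35 °C to match UV melts.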

[2] = melting temperature; fluorescence melt of hairpins on a sequencing array, two-state fit, raised by 9.35 °C to match UV melts; conditions: sodium 0.088 M
Procedure, shortened: as §1

Sequence | folding enthalpy [1] [kcal/mol] | Tm [2] [°C]
GCAGCGCGAAAGCCCTGC ((((.((....)).)))) | -25.9 | 60.1
CGACACCGGAAACGGTCG (((..(((....)))))) | -13.7 | 42
CGTTGACGGAAACGTACG (((..(((....)))))) | -18.8 | 43.2
CCCTAGAAATAGGG (((((....))))) | -20.7 | 38.2
GCCCGATCGAAAGATGGC (((..(((....)))))) | -23.6 | 40.2
GGTAAGGGAAACCTTACC (((((((....))))))) | -46.1 | 57.5
GCGTACGGACGC ((((....)))) | -29.5 | 52.9
GCGTAGCGAAAGCTCCGC (((.(((....))).))) | -40 | 49.7
GCTCTGCGAAAGCCGTGC ((.(.((....)).).)) | -11.9 | 36.2
GGACACGAAAGTGTTTCC ((((((....)))..))) | -11.5 | 38
GTACTTGCGAAAGCATAC (((..(((....)))))) | -9 | 30.2
GCTGAGCGAAAGCCCAGC ((((.((....)).)))) | -47.6 | 63.9
GTCAACGGAAACGTTGAC (((((((....))))))) | -45.2 | 69
GACTCGACGAAAGTCGTC (((..(((....)))))) | -8.01 | 31.4
GTGCTCGAAAGAGACAC ((((((....))).))) | -22.4 | 47.3
GGGCTCGAAAGAGCGCCC ((((((....)))..))) | -10.7 | 56.6
GGGGTAGCGAAAGCTCCC (((..(((....)))))) | -23.2 | 58.4
GAGTGCGAAAGCAAGCTC ((((((....)))..))) | -14.2 | 43.6
GATCTGGCATCAGATC ((((((....)))))) | -46.2 | 54.6
GCACGGCGAAAGCGGGGC ((.(.((....)).).)) | -31.5 | 64.9
GCGGCGCACCGC ((((....)))) | -14.2 | 59.7
GCCAACGAAAGTTGCGGC ((((((....)))..))) | -16.9 | 51.5
GAAACCGAAAGGTGTTTC ((((((....)))..))) | -13.2 | 35.9

Sequence | folding enthalpy [1] [kcal/mol] | Tm [2] [°C]
GGGGTAGAAATACCCC ((((((....)))))) | -34.9 | 60.4
GATCTCAGAGAGATC ((((((...)))))) | -36 | 55.4
GCGTTAGGAAACTAACAC (.(((((....))))).) | -16.2 | 35.9
GATCGTTCTTACGATC ((((((....)))))) | -40.6 | 56.3
GTCGGCGAAAGCCTTGAC ((((((....)))..))) | -13 | 40.5
GGTTTTGCGAAAGCAACC (((..(((....)))))) | -11.9 | 30.2
GGCTGAGGAAACTTGGCC (((..((....))..))) | -30.8 | 43.8
GCCCGTGGAAACACGAGC ((.((((....)))).)) | -24 | 50.8
GCCTACGAAAGTATGGGC ((((((....)))..))) | -34.8 | 46.5
GTGCTTCGAAAGAACCAC (((.(((....))).))) | -27.8 | 34.8
GATCAAAATCTTGATC ((((((....)))))) | -27.8 | 39.9
GATTTTGGAAACAAGATC (((.(((....))).))) | -22.4 | 33.6
GGTACGGCGAAAGCCACC (((..(((....)))))) | -10.6 | 38.1
GATCCTCAATAGGATC ((((((....)))))) | -34.2 | 49.5
GCCAAGGGAAACCTTGGC (((((((....))))))) | -37.5 | 68.8
GCCAGACGAAAGTCGGC (((.(((....)))))) | -27.6 | 66.6
GGGTCTTCGAAAGAACCC (((..(((....)))))) | -29.2 | 40.6
GCTTACCGAAAGGTGAGC (((.(((....))).))) | -40.5 | 58.6
GCGTTAACACGC ((((....)))) | -20.1 | 49.1
GATGACGAAAGTCGATC ((((((....))).))) | -18.8 | 45.2
GATCGTAGAGACGATC ((((((....)))))) | -25.4 | 51.9
GAGGCCGGAAACGACCTC ((((.((....)).)))) | -44.9 | 52.9
GTGATCGGAAACGGTTAC ((.(.((....)).).)) | -29.9 | 31.9

Sequence | folding enthalpy [1] [kcal/mol] | Tm [2] [°C]
GATCTATGATAGATC ((((((...)))))) | -25.2 | 37.3
GCACTAGAAATAGTGC ((((((....)))))) | -33.6 | 55.4
GATCACCAAGTGATC ((((((...)))))) | -36.8 | 52.5
GATCGGCTCTCCGATC ((((((....)))))) | -47.3 | 55.4
GGGATACGAAAGTAACCC (((.(((....))).))) | -31.1 | 51.7
GGTTGCGGAAACGCGATC (.(.(((....))).).) | -19.7 | 41.7
GAATACGAAAGTATTTC ((((((....))).))) | -15.8 | 38.3
GCCCCGCGAAAGCATGGC (((..((....))..))) | -17.4 | 45.4
GCTAAGCGAAAGCTGCGC ((..(((....)))..)) | -21.1 | 58.3
GCGCACGAAAGTGTCCGC ((((((....)))..))) | -18.6 | 48
GGGCTAGGAAACTGGTCC ((.(.((....)).).)) | -33.6 | 41
GCGGGAGGAAACCCCCAC (.(((.(....).))).) | -10.6 | 27.7
GAGCCTCCGAAAGGACTC (((..(((....)))))) | -11.8 | 31.9
GATCGGATTGCCGATC ((((((....)))))) | -28.7 | 55
CGTAAGCGGAAACGCACG (((..(((....)))))) | -22.6 | 41.8
GAAAAAACGAAAGTTTTC (((..(((....)))))) | -13.4 | 30.9
GGTCTCGAAAGAGCAACC ((((((....)))..))) | -14.2 | 34.5
GCCCTAGGAAACCAAGGC (((.(.(....).).))) | -12 | 28.2
GCAGTTGGAAACAACTAC (.(((((....))))).) | -17.1 | 37.5
GGAATAGGAAACTGTTCC ((((.((....)).)))) | -33 | 42.9
GGGCTCGGAAACGAACCC (((.(((....))).))) | -46.9 | 51
GCGGTGCGAAAGCAGGGC ((..(((....)))..)) | -20.5 | 55.2
GATCCGCGGACGGATC ((((((....)))))) | -37.5 | 56.2

Sequence | folding enthalpy [1] [kcal/mol] | Tm [2] [°C]
GTTGTAACGAAAGTTAAC (((..(((....)))))) | -26.1 | 37.9
GTTGCCGAAAGGCGTAAC ((((((....)))..))) | -9.66 | 34.7
GTCCTCGAAAGAGCGGAC ((((((....)))..))) | -22.1 | 36.1
GGGCTACGAAAGTACCC (((.(((....)))))) | -34.9 | 49.6
GATCGTCTCACGATC ((((((...)))))) | -40.6 | 57.4
GACCCCGAAAGGGGTGTC ((((((....)))..))) | -9.59 | 60.6
GGAACTGGAAACAGTTTC (.(((((....))))).) | -27.7 | 46.2
GCACAAGGAAACTCGTGC ((((.((....)).)))) | -31.4 | 43.8
GCTTCGCGAAAGCTCAGC (((..((....))..))) | -13.4 | 44.5
GCATGGCGAAAGCCCAGC ((..(((....)))..)) | -12 | 46.3
GCATACGGAAACGTATAC (.(((((....))))).) | -16.9 | 34.9
GTGGAGGGAAACCTCCGC (.(((((....))))).) | -37.6 | 56.2
GCGTTCTCGAAAGAGCGC (((..(((....)))))) | -34.3 | 51.1
GCAGCGCGAAAGCGCCGC ((.((((....)))).)) | -15.5 | 67.4
GATCCTTTAAAGGATC ((((((....)))))) | -40.9 | 53.4
GAGTCGCGAAAGCGTCTC (((.(((....))).))) | -22.3 | 54.7
GGTGGCGGAAACACCACC (((((.(....).))))) | -42.3 | 53.8
GATCAATAGATTGATC ((((((....)))))) | -31 | 42.5
GGATCCGAAAGGAATCC ((((((....))).))) | -31.7 | 50.8
GGTTTCGGAAACGAGACC (((.(((....))).))) | -33.1 | 50
GTGTGGGGAAACTCACAC (((((.(....).))))) | -36.3 | 52.3
GATCAGTTGGCTGATC ((((((....)))))) | -43 | 54.3
GATCGATGATTCGATC ((((((....)))))) | -36.4 | 53.2
